IDH1 R132H inh: IDH1 R132H (human) inhibition; O75874; IDH1 R132H reductase, diaphorase/resazurin fluorescence, 60 min; inhibition, % at 10 µM; actives 0.18% (n = 70,000); in the data active means inhibition above about 34%; inconclusive means no clear call, values can overlap the other calls; inactive means below about 11%;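 further: 0% = DMSO and 100% = no enzyme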
Target sequence (O75874 whole entry R132H): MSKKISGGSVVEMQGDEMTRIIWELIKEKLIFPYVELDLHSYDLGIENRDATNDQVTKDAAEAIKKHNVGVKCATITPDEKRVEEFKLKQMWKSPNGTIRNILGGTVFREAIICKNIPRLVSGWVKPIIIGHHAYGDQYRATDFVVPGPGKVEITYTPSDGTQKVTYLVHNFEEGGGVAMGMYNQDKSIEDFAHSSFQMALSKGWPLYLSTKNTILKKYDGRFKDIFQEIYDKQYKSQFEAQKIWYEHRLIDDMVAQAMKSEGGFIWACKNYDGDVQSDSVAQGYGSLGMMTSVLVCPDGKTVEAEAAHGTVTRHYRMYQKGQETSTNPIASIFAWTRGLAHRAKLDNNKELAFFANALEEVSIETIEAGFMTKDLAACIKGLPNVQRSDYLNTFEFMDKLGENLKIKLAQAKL
GASC1 inh: blocks human GASC-1 (KDM4C) demethylase activity. actives 0.15% (n = 96,000). Q9H3R0. inhibition, % at 12.5 µM. GST-KDM4C 2-372, H3K9me3 peptide, LANCE TR-FRET. AID 720574;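 active means mean replicate inhibition above about 25%, with at least 55% of replicates also reaching it, limit read from the data, passing the limit was not always enough; inconclusive means only one of those two conditions met; inactive means neither condition met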
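Material: N-terminal GST-fused human GASC-1 (KDM4C) fragment, residues 2-372. Input: 10 nM enzyme. Incubation: enzyme reaction 30 min, then detection 60 min, both room temperature. Doses: one test concentration per compound. Read-out basis: inhibition from TR-FRET ratio decrease. Detection: LANCE TR-FRET, excitation 340 nm, emissions 618 and 671 nm.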
T cruzi growth-1: blocks T. cruzi growth in NIH3T3 culture. T. cruzi beta-gal in NIH3T3, GalScreen luminescence, 90 h. inhibition, % at 8.34 µM. actives 5.9% (n = 77,000);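 active means mean inhibition above about 93%, with at least 55% of replicates each passing it, limit read from the data, passing the limit was not always enough; inconclusive means only one of those two conditions holds; inactive means neither condition holds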
T cruzi growth-2: inhibitors of T. cruzi proliferation; shares compounds with T cruzi growth-1; T. cruzi beta-gal in NIH3T3, GalScreen luminescence, 90 h; inhibition, % at 8.35 µM; actives 72% (n = 5,600);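 active means mean replicate inhibition above about 95% and at least 55% of replicates individually reaching it, limit read from the data; inconclusive means only one of the two criteria is met; inactive means neither criterion is met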
T cruzi growth-3: blocks T. cruzi growth in NIH3T3 host cells | actives 21% (n = 5,600) | shares compounds with T cruzi growth-1 | AID 651740 | inhibition, % at 2.09 µM | T. cruzi beta-gal in NIH3T3, GalScreen luminescence, 90 h;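 active means mean inhibition above about 95%, with at least 55% of replicates also reaching it, limit read from the data; inconclusive means meets just one of the two conditions; inactive means meets neither condition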;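 further: plate controls were neutral control median for no effect and positive control median for full effect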
3T3 cytotox: kills mouse NIH/3T3 fibroblasts; NIH/3T3 viability, CellTiter-Glo ATP luminescence, 90 h; AID 651742; shares compounds with T cruzi growth-1; cytotoxicity (signal decrease), % at 8.35 µM; actives 14% (n = 5,600);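 active means mean signal decrease across replicates above about 35% based on untreated-well scatter, with enough replicates individually passing, limit read from the data; inconclusive means no rule stated though some were filed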;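 further: 0% = median of neutral control wells and 100% = median of positive control wells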
3T3 cytotox 2: NIH/3T3 (mouse) viability loss | shares compounds with T cruzi growth-1 | NIH/3T3 viability, CellTiter-Glo ATP luminescence, 90 h | inhibition, % at 24.9 µM | actives 56% (n = 5,600) | AID 651744;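 active means mean loss of cell viability signal at or above a set limit, and enough replicates individually reaching it; inconclusive means meets only the mean limit or only the replicate share; inactive means meets neither condition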;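 further: 0% = median of neutral control wells and 100% = median of positive control wells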
Active calls of the source: *; u = inconclusive; x = no result given. Only a selection was taken, and hits are over-represented in it overall.

SMILES	IDH1 R132H inh	GASC1 inh	T cruzi growth-1	T cruzi growth-2	T cruzi growth-3	3T3 cytotox	3T3 cytotox 2
CCC(=O)Nc1cccc(NC(=O)COc2c(C)cc(C)cc2Br)c1	0	x	x	x	x	x	x
Cc1cccc(-c2ccc([C@@H]3[C@@H](CO)N4CCCCN(Cc5ccncc5)C[C@@H]34)cc2)c1	x	3	71	x	x	x	x
Cc1noc(C)c1S(=O)(=O)Nc1ccc2c(c1)C(=O)N([C@H](C)CO)C[C@@H](C)[C@@H](CN(C)Cc1ccc3c(c1)OCO3)OCCCC[C@H](C)O2	x	-1	104*	110*	65	10	34*
C[C@@H]1CN([C@@H](C)CO)C(=O)c2cc(N(C)C)ccc2O[C@@H](C)CCCCO[C@@H]1CN(C)Cc1ccc(C(F)(F)F)cc1	-2	2	74	x	x	x	x
C[C@H](CO)N1C[C@H](C)[C@@H](CN(C)Cc2cncnc2)Oc2cc(/C=C/c3ccccc3)ccc2S1(=O)=O	0	-4	121*	98*	102*	41*	81*
N#Cc1ccc(NC(=O)Cn2ccc([N+](=O)[O-])n2)cc1	0	x	x	x	x	x	x
C[C@@H]1CN([C@@H](C)CO)C(=O)c2cc(NS(=O)(=O)c3ccc(F)cc3)ccc2O[C@@H](C)CCCCO[C@H]1CN(C)S(=O)(=O)c1ccccc1	2	-1	0	x	x	x	x
CCn1c(SCC(=O)Nc2ccc(Br)cc2F)nnc1-c1ccccc1Cl	0	x	x	x	x	x	x
C[C@H](CO)N1C[C@H](C)[C@@H](CN(C)CC2CCCCC2)OCCCC[C@H](C)Oc2ccc(NC(=O)Nc3ccccc3)cc2C1=O	1	0	93	x	x	x	x
O=C(C[C@@H]1C[C@H]2c3cc(NC(=O)Nc4ccc(C(F)(F)F)cc4)ccc3O[C@H]2[C@H](CO)O1)NCc1ccc(Cl)cc1	0	1	-32	x	x	x	x
C[C@@H]1CN([C@@H](C)CO)S(=O)(=O)c2ccc(C3=CCCCC3)cc2O[C@@H]1CN(C)C(=O)C1CCC1	x	0	48	x	x	x	x
COc1cc2[nH]c(=S)n(CCc3cnc[nH]3)c(=O)c2cc1OC	2	x	x	x	x	x	x
O=C(COc1ccc([N+](=O)[O-])cc1)Nc1ccccc1N1CCN(C(=O)c2ccc(Cl)cc2)CC1	1	x	x	x	x	x	x
CCc1cnc(N2[C@H](C#N)[C@H](c3ccccc3)[C@H]2CO)s1	x	-1	-7	x	x	x	x
C[C@@H]1CN([C@H](C)CO)C(=O)c2cc(C#Cc3cccc(F)c3)cnc2O[C@@H]1CN(C)C(=O)c1ccccc1F	-1	0	86	x	x	x	x
CCn1nc(C)c(N=Cc2ccc(N(C)C)c(Br)c2)c1C	0	x	x	x	x	x	x
CC(=O)Nc1ccc2c(c1)C(=O)N(C)[C@@H]1CC[C@@H](CC(=O)NCc3ccccc3)O[C@@H]1CO2	x	0	4	x	x	x	x
C=C1CC[C@H]2[C@](C)(CCC[C@]2(C)C(=O)OC)[C@H]1CC/C(C)=C/C(=O)O	0	x	x	x	x	x	x
C[C@H]1CN([C@@H](C)CO)S(=O)(=O)c2ccc(C#Cc3cccc(F)c3)cc2O[C@H]1CN(C)S(=O)(=O)c1ccccc1F	0	0	111*	106*	72	22	u
C[C@H]1CN([C@@H](C)CO)C(=O)c2cc(NS(=O)(=O)c3ccc(Cl)cc3)ccc2O[C@@H]1CN(C)Cc1ccc(C(F)(F)F)cc1	3	-1	u	111*	70	23	103*
CO[C@H]1CN(C)C(=O)c2cc(NC(=O)c3nc4ccccc4s3)ccc2OC[C@H](C)N(Cc2ccncc2)C[C@@H]1C	u	1	100*	98*	67	13	42*
C[C@@H]1CN([C@H](C)CO)S(=O)(=O)c2ccc(C#Cc3ccc(F)cc3)cc2O[C@H]1CN(C)C	-3	0	-36	x	x	x	x
CCS(=O)(=O)N1CCCCN2[C@H](CO)[C@@H](c3ccc(-c4ccccc4F)cc3)[C@@H]2C1	x	-2	u	103*	56	12	24
C[C@H](CO)N1C[C@H](C)[C@@H](CN(C)Cc2ccc(-c3ccccc3)cc2)Oc2c(NC(=O)NC3CCCCC3)cccc2C1=O	x	x	105*	106*	89	-30	104*
C[C@@H]1CN([C@@H](C)CO)S(=O)(=O)c2ccc(C#Cc3ccc(F)cc3)cc2O[C@H]1CN(C)C(=O)NC1CCCCC1	21	1	84	x	x	x	x
SMILES	IDH1 R132H inh	GASC1 inh	T cruzi growth-1	T cruzi growth-2	T cruzi growth-3	3T3 cytotox	3T3 cytotox 2
O=C(O)[C@@H]1[C@@H](CO)[C@@H]2Cn3c(ccc(/C=C/c4ccccc4)c3=O)[C@@H]2N1Cc1ccc2c(c1)OCO2	x	2	102*	50	0	17	101*
COc1ccccc1-c1cnc2c(c1)C(=O)N([C@H](C)CO)C[C@H](C)[C@@H](CN(C)Cc1cccc(F)c1)O2	-1	0	u	102*	63	-3	42*
CCC(C)c1cnc(Cc2ccccc2)c(=O)[nH]1 (centres undefined)	0	x	x	x	x	x	x
CCC(=O)N(CC1CCC1)C[C@H]1[C@H](c2ccccc2)[C@@H](CO)N1C(C)=O	x	0	73	x	x	x	x
Cc1cc(N(CC(N)=O)S(C)(=O)=O)ccc1Br	0	x	x	x	x	x	x
C[C@H]1CN([C@@H](C)CO)S(=O)(=O)c2ccc(-c3cncnc3)cc2O[C@@H]1CN(C)Cc1cncnc1	0	-1	25	x	x	x	x
C[C@@H]1CCCCO[C@@H](CN(C)C(=O)Nc2cccc3ccccc23)[C@H](C)CN([C@H](C)CO)C(=O)c2cc(NS(=O)(=O)c3cccs3)ccc2O1	x	-2	105*	105*	106*	-33	-17
C/C=C/c1ccc([C@@H]2[C@@H](CO)N(c3nc(-c4ccccc4)cs3)[C@H]2C#N)cc1	x	-3	x	x	x	x	x
Cc1sc2ncn(CC(=O)Nc3cccc(Cl)c3C)c(=O)c2c1-c1ccccc1	0	x	x	x	x	x	x
C[C@@H]1CCCCO[C@H](CN(C)C(=O)Nc2ccc(C(F)(F)F)cc2)[C@@H](C)CN([C@@H](C)CO)C(=O)c2cc(NS(=O)(=O)c3ccccc3)ccc2O1	x	0	86	x	x	x	x
CCn1c(SCC(=O)Nc2cccc3ccccc23)nnc1-c1ccco1	0	x	x	x	x	x	x
CC(C)CC#Cc1ccc2c(c1)O[C@H](CN(C)C(=O)NC(C)C)[C@@H](C)CN([C@@H](C)CO)S2(=O)=O	-3	-1	70	x	x	x	x
C[C@@H]1CN([C@@H](C)CO)C(=O)Cc2cc(NC(=O)CCC(F)(F)F)ccc2O[C@H]1CN(C)C(=O)Nc1ccc(F)cc1	5	2	-23	x	x	x	x
COc1ccccc1-c1ccc2c(c1)[C@H]1[C@H](CCN1C(=O)C1CC1)[C@@H](CO)N2	x	-1	98*	107*	88	-7	1
C[C@H](CO)N1C[C@H](C)[C@H](CN(C)C(=O)Nc2ccc(C(F)(F)F)cc2)OCCCC[C@H](C)Oc2ccc(NS(=O)(=O)c3ccccc3)cc2C1=O	x	0	u	90	103*	-10	-1
CCCNC(=O)C[C@H]1C[C@H]2c3cc(NC(=O)Nc4ccc(OC)cc4)ccc3O[C@H]2[C@@H](CO)O1	2	-1	57	x	x	x	x

Screening data (PubChem)
